Data: ChEMBL document CHEMBL1137906, “Microwave assisted synthesis of 2-(4-substituted piperazin-1-yl)-1,8-naphthyridine-3-carbonitrile as a new class of serotonin 5-HT3 receptor antagonists” (Bioorg Med Chem Lett, 2004)

Experiment: Antagonism of 2-methyl-5-HT effect on 5-hydroxytryptamine 3 receptor in isolated guinea pig ileum
Assay type: functional, tissue-based
Settings: Cavia porcellus, read-out: pA2 (converted)
Method in brief: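 Longitudinal muscle-myenteric plexus strip from guinea pig ileum, prepared by a literature method. Equilibrated 30 min at 500 mg resting tension in Tyrode solution, ca. 37°C, constant aeration. Agonist 2-methyl-5-HT added noncumulatively at 15 min intervals; antagonism of its contractile response measured. Values are means of three separate experiments.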

| SMILES | Kb |
| --- | --- |
| CCN1CCN(c2nc3ncccc3cc2C#N)CC1 | 79.4 nM |
| N#Cc1cc2cccnc2nc1N1CCNCC1 | 316 nM |
| CN1CCN(c2nc3ncccc3cc2C#N)CC1 | 39.8 nM |
| Cc1nccn1CC1CCc2c(c3ccccc3n2C)C1=O (configuration not stated) [ONDANSETRON] | 126 nM |
| N#Cc1cc2cccnc2nc1N1CCN(c2ccccn2)CC1 | 126000 nM |
| N#Cc1cc2cccnc2nc1N1CCN(c2ccc([N+](=O)[O-])cc2)CC1 | 158000 nM |
| COc1ccc(N2CCN(c3nc4ncccc4cc3C#N)CC2)cc1 | 12600 nM |
| COc1cccc(N2CCN(c3nc4ncccc4cc3C#N)CC2)c1 | 1000 nM |
| C=CCN1CCN(c2nc3ncccc3cc2C#N)CC1 | 6.31 nM |
| N#Cc1cc2cccnc2nc1N1CCN(Cc2ccccc2)CC1 | 7940 nM |
| N#Cc1cc2cccnc2nc1N1CCN(c2ccccc2)CC1 | 2000 nM |
| COc1ccccc1N1CCN(c2nc3ncccc3cc2C#N)CC1 | 3980 nM |
